Results from ChEMBL document CHEMBL1129495, “Highly selective bradykinin agonists and antagonists with replacement of proline residues by N-methyl-D- and L-phenylalanine” (J Med Chem, 1996).
Square brackets hold non-standard residues; d marks the D form. Peptide text beside a SMILES is read from it.

Columns and labels:
Cavia porcellus [1] = species on record: Cavia porcellus; test: Antagonistic activity was evaluated in Guinea pig lung strip assay.; assay type: functional; design: scale not given: the % may be the effect or the level left
Procedure, shortened: (§1)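 Lower-lobe lung strips (2–3 mm) from guinea pigs (400–600 g) in Krebs–Henseleit at 37 °C under 1 g load, with isometric tension recorded. After 1 h equilibration, peptide was given 5 min before an ED50 dose of BK. Cumulative BK curves covered 0.01–10 µM. pA2 by the van Rossum method.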

Cavia porcellus [2] = species on record: Cavia porcellus; test: (§2) Antagonistic activity was evaluated in Guinea pig ileum assay.; assay type: functional; design: scale not given: the % may be the effect or the level left
Procedure, shortened: (§3)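 Guinea pig terminal ileum in Tyrode at 37 °C under 0.5 g tension, isotonic recording. Analog added 5 min before a cumulative BK dose–response curve (maximum at 0.3 µM BK). pA2 is the negative log of the antagonist concentration that reduces the effect of a double BK dose to that of a single dose. Means of 3–7 determinations.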

[3] = Inhibitory activity against low binding affinity binding site of Bradykinin receptor in rat uterus membrane was reported.; assay type: cell membranes
Procedure, shortened: (§4)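 Fresh rat myometrial or guinea pig ileum membranes (0.3–0.5 mg protein) incubated 30 min at 4 °C with 0.05 nM [3H]BK and increasing peptide concentrations. Buffer: 25 mM TES pH 6.8, 1 µM captopril, 1 mM DTE, bacitracin, BSA. Samples filtered on PEI-treated GF/C and counted. High- and low-affinity IC50s from Tobler–Engel analysis; duplicates.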

[4] = Selectivity for rat uterus is expressed as the ratio RUT/GPI; assay type: functional
Procedure, shortened: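 Ratio of agonist activity (percent of BK) in estrus rat uterus to that in guinea pig ileum, both from isotonic contraction assays using the Schild 4-point method.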

Rattus norvegicus [5] = species on record: Rattus norvegicus; test: Agonistic activity was evaluated in Estrus Rat Uterus Assay; assay type: functional
Procedure, shortened: (§5)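 Uteri from female Wistar rats (180–200 g) given diethylstilbestrol 100 µg/kg sc 16 h before use. Distal horns held in de Jalon solution at 28 °C under 0.5 g resting tension, with isotonic contractions recorded. BK was dosed every 4 min and left in the bath 45 s. Agonist activity by Schild 4-point method, expressed as percent of BK activity.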

[6] = Inhibitory activity against high binding affinity binding site of Bradykinin receptor in rat uterus membrane was reported.; assay type: cell membranes; procedure, shortened: as §4
[7] = Inhibitory activity against low binding affinity binding site of Bradykinin receptor in guinea pig ileum was reported.; assay type: tissue-based, Cavia porcellus; procedure, shortened: as §4
[8] = Inhibitory activity against low affinity binding site of Bradykinin receptor in rat uterus membrane was reported.; assay type: cell membranes; procedure, shortened: as §4
[9] = Inhibitory activity against low affinity binding site of Bradykinin receptor in guinea pig ileum; assay type: tissue-based; conditions: Cavia porcellus; procedure, shortened: as §4
[10] = Inhibitory activity against high affinity binding site of Bradykinin receptor in guinea pig ileum was reported.; assay type: tissue-based; conditions: Cavia porcellus; procedure, shortened: as §4
Cavia porcellus [11] = species on record: Cavia porcellus; test: Antagonistic activity expressed as pA2 in Guinea pig lung strip assay.; assay type: functional; conditions: read-out: pA2 (converted); procedure, shortened: as §1
[12] = Inhibitory activity against high affinity binding site of Bradykinin receptor in rat uterus membrane was reported.; assay type: cell membranes; procedure, shortened: as §4
Cavia porcellus [13] = species on record: Cavia porcellus; test: as §2; assay type: functional, organism-based; conditions: read-out: pA2 (converted); procedure, shortened: as §3
Cavia porcellus [14] = species on record: Cavia porcellus; test: Compound was tested for agonist activity for contraction of guinea pig ileum; the negative logarithm of ED50 (pD2) was estimated.
Cavia porcellus [15] = species on record: Cavia porcellus; test: Agonistic activity against selectivity for smooth muscle contraction in guinea pig ileum.; assay type: functional, Muscle tissue
Procedure, shortened: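 Isolated terminal ileum (1.5 cm) from guinea pigs fasted 16 h, in Tyrode at 37 °C. Isotonic contractions recorded under 0.5 g resting tension. Agonist activity measured by Schild 4-point method against BK doses of 1 and 2 nM, expressed as percent of BK activity.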

Rattus norvegicus [16] = species on record: Rattus norvegicus; test: Agonistic activity against selectivity for smooth muscle contraction in rat uterus.; assay type: functional, Muscle tissue; procedure, shortened: as §5
Rattus norvegicus [17] = species on record: Rattus norvegicus; test: Compound was tested for agonist activity for contraction of rat uterus, the negative logarithm of ED50 (pD2) was estimated.

IC50 [3] [nM]	IC50 [6] [nM]	IC50 [7] [nM]	IC50 [8] [nM]	IC50 [9] [nM]	IC50 [10] [nM]	IC50 [12] [nM]	Molecule	Activity (Cavia porcellus [1]) [%]	Activity (Cavia porcellus [2]) [%]	Ratio [4]	Activity (Rattus norvegicus [5]) [%]	Kb (Cavia porcellus [11]) [nM]	Kb (Cavia porcellus [13]) [nM]	pD2 (Cavia porcellus [14])	Activity (Cavia porcellus [15]) [%]	Activity (Rattus norvegicus [16]) [%]	pD2 (Rattus norvegicus [17])
65	0.49	29	–	–	–	–	CN(C(=O)[C@H](CO)NC(=O)[C@H](Cc1cccs1)NC(=O)CNC(=O)[C@@H]1CC(O)CN1C(=O)[C@@H]1CCCN1C(=O)[C@@H](N)CCCN=C(N)N)[C@H](Cc1ccccc1)C(=O)N[C@@H](Cc1ccccc1)C(=O)N[C@@H](CCCN=C(N)N)C(=O)O (stereo partly drawn)	0.04	0.02	4000	89	–	–	–	–	–	–
–	–	–	232	25	1	3.5	CN(C(=O)[C@@H](N)CCCN=C(N)N)[C@@H](Cc1ccccc1)C(=O)N1CCC[C@H]1C(=O)NCC(=O)N[C@@H](Cc1ccccc1)C(=O)N[C@@H](CO)C(=O)N1CCC[C@H]1C(=O)N[C@@H](Cc1ccccc1)C(=O)N[C@@H](CCCN=C(N)N)C(=O)O	1.4	4	–	35	2570	–	–	–	–	–
3.5	6.6	14	–	–	–	–	NC(N)=NCCC[C@H](NC(=O)[C@H](Cc1ccccc1)NC(=O)[C@@H](Cc1ccccc1)NC(=O)[C@H](CO)NC(=O)[C@H](Cc1ccccc1)NC(=O)CNC(=O)[C@@H]1CCCN1C(=O)[C@@H]1CCCN1C(=O)[C@@H](N)CCCN=C(N)N)C(=O)O (H-RPPGFS[dF]FR-OH)	0.9	–	–	1.7	–	2750	–	–	–	–
–	–	–	1	1.75	0.01	0.01	H-RPPGFSPFR-OH [BRADYKININ]	100	100	1	100	–	–	7.4	100	100	7.9
